Data as given in ChEMBL document CHEMBL3804761, “Synthesis of a stable and orally bioavailable englerin analogue” (Bioorg Med Chem Lett, 2016).

Assays:
Assay type in all cases: functional
NCI-H522 = assay: Growth inhibition of human NCI-H522 cells assessed as cell growth at 10 uM incubated for 48 hrs by sulforhodamine B assay relative to control; conditions: NCI-H522, 48 h, read-out: Activity
Method in brief: (§1)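 Run in the standard NCI 60-cell-line screen. Cells were exposed to drug for two days, and the read-out was sulforhodamine B staining. Compound was tested at a single final concentration of 10 µM in every line, and results are reported as growth percent.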

MDA-MB-468 = assay: Growth inhibition of human MDA-MB-468 cells assessed as cell growth at 10 uM incubated for 48 hrs by sulforhodamine B assay relative to control; conditions: MDA-MB-468, 48 h, read-out: Activity; method in brief: as §1
[1] = Growth inhibition of human OVCAR4 cells incubated for 48 hrs by sulforhodamine B assay; conditions: OVCAR-4, 48 h; for TGI: read-out: pTGI (converted)
Method in brief: (§2)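 NCI 60-cell-line panel, standard protocol. Cells exposed to compound for two days, growth read by sulforhodamine B staining. Tested at five 10-fold dilutions, top concentration 100 µM, to give dose-response curves.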

[2] = Growth inhibition of human DU145 cells incubated for 48 hrs by sulforhodamine B assay; conditions: DU-145, 48 h; for CC50: read-out: pLC50 (the source's name) (converted); for TGI: read-out: pTGI (converted); method in brief: as §2
[3] = Growth inhibition of human SNB75 cells assessed as cell growth at 10 uM incubated for 48 hrs by sulforhodamine B assay relative to control; conditions: SNB-75, 48 h, read-out: Activity; method in brief: as §1
[4] = Growth inhibition of human SKOV3 cells assessed as cell growth at 10 uM incubated for 48 hrs by sulforhodamine B assay relative to control; conditions: SK-OV-3, 48 h, read-out: Activity; method in brief: as §1
[5] = Growth inhibition of human OVCAR3 cells assessed as cell growth at 10 uM incubated for 48 hrs by sulforhodamine B assay relative to control; conditions: OVCAR-3, 48 h, read-out: Activity; method in brief: as §1
[6] = Growth inhibition of human SW620 cells incubated for 48 hrs by sulforhodamine B assay; conditions: SW-620, 48 h; for TGI: read-out: pTGI (converted)
Method in brief: (§3)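 Tested in the standard NCI 60-cell-line protocol with two-day drug exposure and a sulforhodamine B endpoint. Compounds were first screened at a single final concentration of 10 µM, reported as growth percent. They were then run as five 10-fold dilutions starting from a high concentration of 100 µM to give dose-response curves.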

[7] = Growth inhibition of human SNB75 cells incubated for 48 hrs by sulforhodamine B assay; conditions: SNB-75, 48 h; for TGI: read-out: pTGI (converted); method in brief: as §3
[8] = Growth inhibition of human SW620 cells assessed as cell growth at 10 uM incubated for 48 hrs by sulforhodamine B assay relative to control; conditions: SW-620, 48 h, read-out: Activity; method in brief: as §1
[9] = Growth inhibition of human PC3 cells assessed as cell growth at 10 uM incubated for 48 hrs by sulforhodamine B assay relative to control; conditions: PC-3, 48 h, read-out: Activity; method in brief: as §1
SN12C = assay: Growth inhibition of human SN12C cells assessed as cell growth at 10 uM incubated for 48 hrs by sulforhodamine B assay relative to control; conditions: read-out: Activity; method in brief: as §1
[10] = Growth inhibition of human RXF393 cells incubated for 48 hrs by sulforhodamine B assay; conditions: RXF 393, 48 h; for CC50: read-out: pLC50 (the source's name) (converted); for TGI: read-out: pTGI (converted)
Method in brief: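 Run in the NCI 60-cell-line protocol, with 2-day drug exposure and sulforhodamine B read-out. Dose-response testing used five 10-fold dilutions starting from a high concentration of 100 µM.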

[11] = Growth inhibition of human MOLT4 cells incubated for 48 hrs by sulforhodamine B assay; conditions: MOLT-4, 48 h; for TGI: read-out: pTGI (converted); method in brief: as §2
[12] = Growth inhibition of human MOLT4 cells assessed as cell growth at 10 uM incubated for 48 hrs by sulforhodamine B assay relative to control; conditions: MOLT-4, 48 h, read-out: Activity; method in brief: as §1
[13] = Growth inhibition of human OVCAR4 cells assessed as cell growth at 10 uM incubated for 48 hrs by sulforhodamine B assay relative to control; conditions: OVCAR-4, 48 h, read-out: Activity; method in brief: as §1
A498 = assay: Growth inhibition of human A498 cells assessed as cell growth at 10 uM incubated for 48 hrs by sulforhodamine B assay relative to control; conditions: A498, 48 h, read-out: Activity
ACHN = assay: Growth inhibition of human ACHN cells assessed as cell growth at 10 uM incubated for 48 hrs by sulforhodamine B assay relative to control; conditions: read-out: Activity; method in brief: as §1
SK-MEL-2 = assay: Growth inhibition of human SK-MEL-2 cells incubated for 48 hrs by sulforhodamine B assay; conditions: SK-MEL-2, 48 h; for TGI: read-out: pTGI (converted); method in brief: as §2
[14] = Growth inhibition of human Caki1 cells incubated for 48 hrs by sulforhodamine B assay; conditions: CAKI-1, 48 h; for TGI: read-out: pTGI (converted); method in brief: as §2
[15] = Growth inhibition of human OVCAR8 cells incubated for 48 hrs by sulforhodamine B assay; conditions: OVCAR-8, 48 h; for TGI: read-out: pTGI (converted); method in brief: as §2
[16] = Growth inhibition of human OVCAR5 cells incubated for 48 hrs by sulforhodamine B assay; conditions: OVCAR-5, 48 h; for TGI: read-out: pTGI (converted); method in brief: as §2
HT-29 = assay: Growth inhibition of human HT-29 cells assessed as cell growth at 10 uM incubated for 48 hrs by sulforhodamine B assay relative to control; conditions: HT-29, 48 h, read-out: Activity; method in brief: as §1
CCRF-CEM = assay: Growth inhibition of human CCRF-CEM cells incubated for 48 hrs by sulforhodamine B assay; conditions: for CC50: read-out: pLC50 (the source's name) (converted); for TGI: read-out: pTGI (converted); method in brief: as §2
[17] = Growth inhibition of human UO31 cells incubated for 48 hrs by sulforhodamine B assay; conditions: UO-31, 48 h; for CC50: read-out: pLC50 (the source's name) (converted); for TGI: read-out: pTGI (converted); method in brief: as §3
[18] = Growth inhibition of human UACC62 cells incubated for 48 hrs by sulforhodamine B assay; conditions: UACC-62, 48 h; for TGI: read-out: pTGI (converted); method in brief: as §3
T47D = assay: Growth inhibition of human T47D cells assessed as cell growth at 10 uM incubated for 48 hrs by sulforhodamine B assay relative to control; conditions: read-out: Activity
Method in brief: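 NCI 60-cell line standard protocol, one-dose screen: single final concentration 10 µM, 2-day drug exposure, sulforhodamine B (SRB) endpoint; read-out is growth percent relative to untreated control.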

NCI-H322M = assay: Growth inhibition of human NCI-H322M cells incubated for 48 hrs by sulforhodamine B assay; conditions: for TGI: read-out: pTGI (converted); method in brief: as §2
[19] = Growth inhibition of human SNB19 cells incubated for 48 hrs by sulforhodamine B assay; conditions: SNB-19, 48 h; for CC50: read-out: pLC50 (the source's name) (converted); for TGI: read-out: pTGI (converted); method in brief: as §3

CC(C)[C@@]12C[C@@H](NC(=O)CO)[C@@](C)(O1)[C@@H]1CC[C@@H](C)[C@H]1[C@@H]2OC(=O)c1ccc2ccccc2c1
growth at 10 µM (NCI-H522): 77.7% | growth at 10 µM (MDA-MB-468): 81.5% | GI50 [1]: 16.2 µM | LC50 (concentration killing 50% of cells) [1]: 61.7 µM | TGI [1]: 31.6 µM | GI50 [2]: 16.2 µM | CC50 [2]: 56.2 µM | TGI [2]: 30.2 µM | growth at 10 µM [3]: 72.7% | growth at 10 µM [4]: 96.4% | growth at 10 µM [5]: 98.8% | GI50 [6]: 16.6 µM | LC50 (50% lethal concentration) [6]: 72.4 µM | TGI [6]: 34.7 µM | GI50 [7]: 13.2 µM | LC50 [7]: 56.2 µM | TGI [7]: 27.5 µM | growth at 10 µM [8]: 96.2% | growth at 10 µM [9]: 66.9% | growth at 10 µM (SN12C): 66.7% | GI50 [10]: 6.17 µM | CC50 [10]: 49 µM | TGI [10]: 20.4 µM | GI50 [11]: 18.6 µM | LC50 [11]: 89.1 µM | TGI [11]: 40.7 µM | growth at 10 µM [12]: 74.9% | growth at 10 µM [13]: 82.2% | growth at 10 µM (A498): -15.2% | growth at 10 µM (ACHN): 8.4% | GI50 (SK-MEL-2): 17 µM | LC50 (SK-MEL-2): 60.3 µM | TGI (SK-MEL-2): 31.6 µM | GI50 [14]: 10 µM | LC50 [14]: 50.1 µM | TGI [14]: 22.4 µM | GI50 [15]: 6.46 µM | LC50 (concentration killing 50% of cells) [15]: 60.3 µM | TGI [15]: 22.4 µM | GI50 [16]: 15.5 µM | LC50 [16]: 55 µM | TGI [16]: 28.8 µM | growth at 10 µM (HT-29): 93.7% | GI50 (CCRF-CEM): 15.8 µM | CC50 (CCRF-CEM): 75.9 µM | TGI (CCRF-CEM): 34.7 µM | GI50 [17]: 11.5 µM | CC50 [17]: 50.1 µM | TGI [17]: 24 µM | GI50 [18]: 13.5 µM | LC50 (lethal concentration, 50% net cell kill) [18]: 55 µM | TGI [18]: 26.9 µM | growth at 10 µM (T47D): 67.9% | GI50 (NCI-H322M): 13.5 µM | LC50 (NCI-H322M): 52.5 µM | TGI (NCI-H322M): 26.9 µM | GI50 [19]: 16.2 µM | CC50 [19]: 60.3 µM | TGI [19]: 31.6 µM

CC(C)[C@@]12C[C@@H](NC(=O)CO)[C@@](C)(O1)[C@@H]1CC[C@@H](C)[C@H]1[C@@H]2OC(=O)/C=C/C1CCCCC1
growth at 10 µM (NCI-H522): 88.8% | growth at 10 µM (MDA-MB-468): 97.5% | GI50 [1]: > 44.7 µM | LC50 (concentration killing 50% of cells) [1]: > 44.7 µM | TGI [1]: > 44.7 µM | GI50 [2]: > 44.7 µM | CC50 [2]: > 44.7 µM | TGI [2]: > 44.7 µM | growth at 10 µM [3]: 86.1% | growth at 10 µM [4]: 103% | growth at 10 µM [5]: 110% | GI50 [6]: > 44.7 µM | LC50 (50% lethal concentration) [6]: > 44.7 µM | TGI [6]: > 44.7 µM | GI50 [7]: > 44.7 µM | LC50 [7]: > 44.7 µM | TGI [7]: > 44.7 µM | growth at 10 µM [8]: 102% | growth at 10 µM [9]: 106% | growth at 10 µM (SN12C): 86.7% | GI50 [10]: 13.8 µM | CC50 [10]: > 44.7 µM | TGI [10]: > 44.7 µM | GI50 [11]: > 44.7 µM | LC50 [11]: > 44.7 µM | TGI [11]: > 44.7 µM | growth at 10 µM [12]: 98% | growth at 10 µM [13]: 98.6% | growth at 10 µM (A498): 41% | growth at 10 µM (ACHN): 99.9% | GI50 (SK-MEL-2): > 44.7 µM | LC50 (SK-MEL-2): > 44.7 µM | TGI (SK-MEL-2): > 44.7 µM | GI50 [14]: > 44.7 µM | LC50 [14]: > 44.7 µM | TGI [14]: > 44.7 µM | GI50 [15]: 28.2 µM | LC50 (concentration killing 50% of cells) [15]: > 44.7 µM | TGI [15]: > 44.7 µM | GI50 [16]: > 44.7 µM | LC50 [16]: > 44.7 µM | TGI [16]: > 44.7 µM | growth at 10 µM (HT-29): 97.4% | GI50 (CCRF-CEM): > 44.7 µM | CC50 (CCRF-CEM): > 44.7 µM | TGI (CCRF-CEM): > 44.7 µM | GI50 [17]: 10 µM | CC50 [17]: > 44.7 µM | TGI [17]: 30.2 µM | GI50 [18]: > 44.7 µM | LC50 (lethal concentration, 50% net cell kill) [18]: > 44.7 µM | TGI [18]: > 44.7 µM | growth at 10 µM (T47D): 102% | GI50 (NCI-H322M): > 44.7 µM | LC50 (NCI-H322M): > 44.7 µM | TGI (NCI-H322M): > 44.7 µM | GI50 [19]: > 44.7 µM | CC50 [19]: > 44.7 µM | TGI [19]: > 44.7 µM
